Data published in ChEMBL document CHEMBL1125337, “Synthesis and antibacterial activity of a series of basic amides of teicoplanin and deglucoteicoplanin with polyamines” (J Med Chem, 1992).
≈ marks a conversion by molar mass, not a printed value.

How the values were obtained:
Proteus vulgaris = experiment: Minimum inhibitory concentration against Proteus vulgaris ATCC 881; type: functional
Procedure, shortened: (§1)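 MIC (µg/mL) by microbroth dilution in Iso-Sensitest broth; final inoculum 10^4 cfu/mL; 24 h at 37 °C in air.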

Staphylococcus aureus = experiment: Minimum inhibitory concentration against Staphylococcus aureus L 165; type: functional; procedure, shortened: as §1
Streptococcus pneumoniae = experiment: Minimum inhibitory concentration against Streptococcus pneumoniae L 44; type: functional
Procedure, shortened: (§2)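 MIC (µg/mL) by microbroth dilution in Todd-Hewitt broth, final inoculum 10^4 cfu/mL, incubated 24 h at 37 °C in air.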

Streptococcus pyogenes [1] = experiment: Minimum inhibitory concentration of compound was determined against Streptococcus pyogenes L 49 in mouse; type: functional
Escherichia coli = experiment: Minimum inhibitory concentration against Escherichia coli L 47; type: functional; procedure, shortened: as §1
[2] = test system: Staphylococcus haemolyticus; experiment: Minimum inhibitory concentration against Staphylococcus haemolyticus L 602; type: functional; procedure, shortened: as §1
Streptococcus pyogenes [3] = experiment: Minimum inhibitory concentration against Streptococcus pyogenes L 49; type: functional; procedure, shortened: as §2
[4] = test system: Staphylococcus epidermidis; experiment: Minimum inhibitory concentration against Staphylococcus epidermidis ATCC 12228; type: functional; procedure, shortened: as §1
Enterococcus faecalis = experiment: Minimum inhibitory concentration against Enterococcus faecalis ATCC 7080; type: functional
Procedure, shortened: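 Microbroth dilution MIC (µg/mL), final inoculum 10^4 cfu/mL, incubated 24 h at 37 °C in air.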

Pseudomonas aeruginosa = experiment: Minimum inhibitory concentration against Pseudomonas aeruginosa ATCC 10145; type: functional; procedure, shortened: as §1
Streptococcus pyogenes [5] = experiment: Efficacy of compound administered subcutaneously against Streptococcus pyogenes L 49 Septicemia in mouse; type: functional; conditions: sc
Procedure, shortened: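 Mice were infected intraperitoneally with about 10^5 Strep. pyogenes L 49 cells, about 100 times the 50% lethal dose. Groups of 5–8 mice were treated once right after challenge, by the route stated in the line. ED50 (mg/kg) was derived from percentage survival at each dose on day 7 (Spearman-Kärber).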

[6] = Association constant to Ac2-L-Lys-D-Ala-D-Ala determined at pH 9; Value ranges from 5E4-7.5E4

SMILES | MIC (Proteus vulgaris) [µg/mL] | MIC (Staphylococcus aureus) [µg/mL] | MIC (Streptococcus pneumoniae) [µg/mL] | MIC (Streptococcus pyogenes [1]) [µg/mL] | MIC (Escherichia coli) [µg/mL] | MIC [2] [µg/mL] | MIC (Streptococcus pyogenes [3]) [µg/mL] | MIC [4] [µg/mL] | MIC (Enterococcus faecalis) [µg/mL] | MIC (Pseudomonas aeruginosa) [µg/mL] | ED50 (Streptococcus pyogenes [5]) [mg/kg] | Ka [6] [M⁻¹]
NCCCCNCCCNC(=O)[C@H]1NC(=O)[C@H]2NC(=O)[C@H](NC(=O)[C@@H]3NC(=O)[C@H]4NC(=O)[C@@H](Cc5ccc(c(Cl)c5)Oc5cc3cc(c5O)Oc3ccc(cc3Cl)[C@H]2O)NC(=O)[C@H](N)c2ccc(O)c(c2)Oc2cc(O)cc4c2)c2ccc(O)c(c2)-c2c(O)cc(O)cc21 | 32 (≈ 24.1 µM) | 0.063 (≈ 0.0475 µM) | 0.125 (≈ 0.0943 µM) | 0.06 (≈ 0.0452 µM) | 2 (≈ 1.51 µM) | 0.063 (≈ 0.0475 µM) | 0.063 (≈ 0.0475 µM) | 0.063 (≈ 0.0475 µM) | 0.125 (≈ 0.0943 µM) | 8 (≈ 6.03 µM) | 0.31 | 75000
NCCCNCCNCCCNC(=O)[C@H]1NC(=O)[C@H]2NC(=O)[C@H](NC(=O)[C@@H]3NC(=O)[C@H]4NC(=O)[C@@H](Cc5ccc(c(Cl)c5)Oc5cc3cc(c5O)Oc3ccc(cc3Cl)[C@H]2O)NC(=O)[C@H](N)c2ccc(O)c(c2)Oc2cc(O)cc4c2)c2ccc(O)c(c2)-c2c(O)cc(O)cc21 | 64 (≈ 47.2 µM) | 0.125 (≈ 0.0922 µM) | 0.125 (≈ 0.0922 µM) | 0.06 (≈ 0.0443 µM) | 2 (≈ 1.48 µM) | 0.125 (≈ 0.0922 µM) | 0.063 (≈ 0.0465 µM) | 0.063 (≈ 0.0465 µM) | 0.125 (≈ 0.0922 µM) | 16 (≈ 11.8 µM) | 2.87 | 75000
